We go through 20 molecules from ChEMBL document CHEMBL1759907, “Identification and optimization of tetrahydro-2H-3-benzazepin-2-ones as squalene synthase inhibitors” (Bioorg Med Chem Lett, 2011).

Usually IC50 stands for the concentration at which inhibition is half-maximal. Usually inhibition in vivo stands for the change of the read-out against control, counted positive when it falls. Higher therefore signals a response far below the control.

One data set has as its target T1, Squalene synthase (Homo sapiens, UniProt P37268).
T1 sequence (P37268 whole entry): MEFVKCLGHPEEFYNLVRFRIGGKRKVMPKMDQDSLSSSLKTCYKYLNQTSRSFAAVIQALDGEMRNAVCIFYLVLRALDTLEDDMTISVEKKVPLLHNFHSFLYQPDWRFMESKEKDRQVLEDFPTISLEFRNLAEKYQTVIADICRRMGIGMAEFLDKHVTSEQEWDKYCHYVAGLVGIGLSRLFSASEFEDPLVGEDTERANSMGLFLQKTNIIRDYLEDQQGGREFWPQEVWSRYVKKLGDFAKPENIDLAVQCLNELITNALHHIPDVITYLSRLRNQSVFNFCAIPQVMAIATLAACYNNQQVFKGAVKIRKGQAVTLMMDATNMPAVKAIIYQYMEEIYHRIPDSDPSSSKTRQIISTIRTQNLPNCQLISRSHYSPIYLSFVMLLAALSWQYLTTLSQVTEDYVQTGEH
In words: Inhibition of squalene synthase assessed as conversion of […] to [3H]squalene after 10 mins by scintillation counting. The gist of the method: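 Reaction started with farnesyl pyrophosphate plus 0.2 nM trans,trans-[1-3H]-FPP and run for 10 min at 37 °C. Extracted with chloroform/methanol/5 N NaOH, adjusted to 2 mM squalene; organic phase counted by scintillation. Mean of three experiments.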

For the next data set, the system named is Mus musculus. The data set is described as follows: Inhibition of hepatic cholesterol biosynthesis in NMRI mouse at 3 mg/kg, po administered 1 hr before administering [14C]mevalonate as substrate measured after 10 mins. The format is functional.
Data set [1] is described as follows: Metabolic stability in human liver microsomes assessed as compound remaining after 60 mins. The settings on record: read-out: Stability. It counts as ADME, Microsome.

Consider `COc1cccc([C@H]2CN(CC(=O)N3CCC(C(=O)O)CC3)C(=O)[C@@H](CC(C)C)c3ccc(Cl)cc32)c1OC`, for which the IC50 on Squalene synthase was more than 20000 nM.

As to `COc1cccc([C@@H]2CN(CC(=O)N3CCC(C(=O)O)CC3)C(=O)[C@H](CC(C)C)c3ccc(Cl)cc32)c1OC`, the IC50 at Squalene synthase was determined as 220 nM. In addition, the inhibition in vivo at 3 mg/kg in the data set with Mus musculus was determined as 47%. Moreover, in data set [1], the remaining at 1 h came out at 89%.

For the molecule `CC(C)C[C@H]1C(=O)N(CC(=O)O)C[C@H](c2ccccc2Cl)c2cc(Cl)ccc21` (racemic), at Squalene synthase, the IC50 amounted to 3300 nM. For the same molecule, the remaining at 1 h in data set [1] is 60%. Regarding `CCOC(=O)CN1C[C@H](c2ccccc2Cl)c2cc(Cl)ccc2[C@@H](CC(C)C)C1=O` (racemic), on Squalene synthase, the IC50 was more than 20000 nM. With `Cc1ccc2c(c1)[C@@H](c1ccccc1Cl)CN(CC(=O)O)C(=O)[C@@H]2CC(C)C` (racemic), the IC50 on Squalene synthase was more than 20000 nM. The same measure, in the same setting: to `CC(C)C[C@H]1C(=O)N(CC(=O)O)C[C@H](c2ccccc2Cl)c2cc(F)ccc21` (racemic) belongs more than 20000 nM; to `CC(C)C[C@H]1C(=O)N(CC(=O)O)C[C@H](c2ccccc2Cl)c2ccccc21` (racemic), more than 20000 nM. Still for that read-out and setting: to `C=C(C)C[C@H]1C(=O)N(CC(=O)O)C[C@H](c2ccccc2Cl)c2cc(Cl)ccc21` (racemic) belongs 5500 nM; to `CC(C)(O)C[C@H]1C(=O)N(CC(=O)O)C[C@H](c2ccccc2Cl)c2cc(Cl)ccc21` (racemic), more than 20000 nM. Take `O=C(O)CN1C[C@H](c2ccccc2Cl)c2cc(Cl)ccc2[C@@H](Cc2ccccc2)C1=O` (racemic): the IC50 at Squalene synthase was more than 20000 nM. As to `CC(C)C[C@H]1C(=O)N(CC(=O)O)C[C@H](c2ccccc2)c2cc(Cl)ccc21` (racemic), at Squalene synthase, the IC50 was 15300 nM. Turning to `CC(C)C[C@H]1C(=O)N(CC(=O)O)C[C@H](c2ccccc2Br)c2cc(Cl)ccc21` (racemic), the IC50 on Squalene synthase amounted to 2200 nM. `COc1ccccc1[C@H]1CN(CC(=O)O)C(=O)[C@H](CC(C)C)c2ccc(Cl)cc21` (racemic): on Squalene synthase, the IC50 stood at 1900 nM. In the case of `COc1cccc([C@H]2CN(CC(=O)O)C(=O)[C@H](CC(C)C)c3ccc(Cl)cc32)c1OC` (racemic), the IC50 at Squalene synthase came out at 1200 nM. In the case of `CC(C)C[C@H]1C(=O)N(CC(=O)NCCCCCC(=O)O)C[C@H](c2ccccc2Cl)c2cc(Cl)ccc21` (racemic), the half-inhibitory concentration (IC50) on Squalene synthase came out at 2400 nM. For `CC(C)C[C@H]1C(=O)N(CC(=O)N2CCC(CC(=O)O)CC2)C[C@H](c2ccccc2Cl)c2cc(Cl)ccc21` (racemic), the IC50 on Squalene synthase is 1400 nM. 3 mg/kg produced 25% inhibition in vivo with Mus musculus. Besides, the remaining at 1 h in data set [1] was determined as 70%. On the same counts, the results for `CC(C)C[C@H]1C(=O)N(CC(=O)N2CCC(C(=O)O)CC2)C[C@H](c2ccccc2Cl)c2cc(Cl)ccc21` (racemic) are 930 nM, 25% and 53%.

For `COc1ccccc1[C@H]1CN(CC(=O)N2CCCCC2)C(=O)[C@H](CC(C)C)c2ccc(Cl)cc21` (racemic), the IC50 on Squalene synthase amounted to 370 nM. The remaining at 1 h in data set [1] turned out to be 2%.

In the case of `COc1ccccc1[C@H]1CN(CC(=O)N2CCC(C(=O)O)CC2)C(=O)[C@H](CC(C)C)c2ccc(Cl)cc21` (racemic), at Squalene synthase, the IC50 is 500 nM. In the data set with Mus musculus, this molecule returned an inhibition in vivo at 3 mg/kg of 39%. Moreover, in data set [1], the remaining at 1 h turned out to be 72%.

As for `COc1cccc([C@H]2CN(CC(=O)N3CCC(C(=O)O)CC3)C(=O)[C@H](CC(C)C)c3ccc(Cl)cc32)c1OC` (racemic), at Squalene synthase, the IC50 came out at 450 nM. Further, the remaining at 1 h in data set [1] is 78%.
